According to ChEMBL document CHEMBL1132955 (J Med Chem, 2000):

How the values were obtained:
Human alphaherpesvirus 3 [1] = assay: Evaluated for the anti-VZV, the concentration of compounds in uM required to reduce VZVTK-07 ( thymidine kinase-deficient strain ) plaque formation after 5 days in HEL cell cultures compared to untreated controls.; format: functional, organism-based; conditions: Human alphaherpesvirus 3, tk-07, HEL, 120 h
Human alphaherpesvirus 3 [2] = assay: Evaluated for the anti-VZV activity, the concentration of compounds in uM required to reduce VZV OKA Plaque formation after 5 days in HEL cell cultures compared to untreated controls.; format: functional, organism-based; conditions: Human alphaherpesvirus 3, oka, 120 h
In short: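 Confluent HEL fibroblasts infected with VZV at 20 PFU/well. Residual virus removed after 1-2 h adsorption. Cells then kept in MEM with 2% inactivated FCS, 1% L-glutamine and 0.3% sodium bicarbonate plus serial compound dilutions. OKA and YS strains are TK-competent; 07 and YS-R are TK-deficient.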

Human alphaherpesvirus 3 [3] = assay: Evaluated for the anti-VZV, the concentration of compounds in uM required to reduce VZVTK-YS-R ( thymidine kinase-deficient strain ) plaque formation after 5 days in HEL cell cultures compared to untreated controls.; format: functional, organism-based; conditions: Human alphaherpesvirus 3, tkys-r, 120 h
Human alphaherpesvirus 3 [4] = assay: (§1) Minimal cytotoxic concentration, the concentration required to cause a microscopically visible alteration of normal cell morphology.; format: functional
In short: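 Uninfected HEL cell cultures exposed to graded compound concentrations. Morphology inspected by microscope. MCC is the lowest concentration producing a visible change in normal cell morphology.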

Human alphaherpesvirus 3 [5] = assay: (§2) cytostatic concentration required to reduce the HEL cell number by 50%. after 5 days in the absence of virus; format: functional; conditions: Human alphaherpesvirus 3, HEL, 120 h
In short: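 HEL cells in 96-well plates treated with graded compound concentrations without virus for 5 days. Cells then trypsinized and counted with a Coulter counter.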

Human alphaherpesvirus 3 [6] = assay: Evaluated for the anti-VZV activity, the concentration of compounds in uM required to reduce VZV […] plaque formation after 5 days in HEL cell cultures compared to untreated controls.; format: functional, organism-based; conditions: Human alphaherpesvirus 3, ys, 120 h
Human alphaherpesvirus 3 [7] = assay: Evaluated for the anti-VZV activity, the concentration of compounds in uM required to reduce VZV OKA plaque formation after 5 days in HEL cell cultures compared to untreated controls.; format: functional, organism-based; conditions: Human alphaherpesvirus 3, oka, 120 h
In short: (§3)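 Confluent HEL fibroblasts infected with VZV at 20 PFU/well. Residual virus removed after 1-2 h adsorption. Cells then kept in MEM with 2% inactivated FCS, 1% L-glutamine and 0.3% sodium bicarbonate plus serial compound dilutions. […] OKA and YS strains are TK-competent; 07 and YS-R are TK-deficient.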

Human alphaherpesvirus 3 [8] = assay: Evaluated for the anti-VZV activity, which is the concentration of compounds in uM required to reduce VZV YS plaque formation after 5 days in HEL cell cultures compared to untreated controls.; format: functional, organism-based; conditions: Human alphaherpesvirus 3, ys, 120 h; in short: as §3
Human alphaherpesvirus 3 [9] = assay: Evaluated for the anti-VZV activity, the concentration of compounds in uM required to reduce VZV TK-07 (thymidine kinase-deficient strain ) plaque formation after 5 days in HEL cell cultures compared to untreated controls.; conditions: Human alphaherpesvirus 3, tk-07, HEL, 120 h
Human alphaherpesvirus 3 [10] = assay: Evaluated for the anti-VZV, the concentration of compounds in uM required to reduce VZV TK-YS-R ( thymidine kinase-deficient strain ) plaque formation after 5 days in HEL cell cultures compared to untreated controls.; format: functional, organism-based; conditions: Human alphaherpesvirus 3, ys-r, 120 h; in short: as §3
Human alphaherpesvirus 3 [11] = assay: Evaluated for the anti-VZV activity, the concentration required to reduce VZV YS plaque formation after 5 days in HEL cell cultures compared to untreated controls.; format: functional, organism-based; conditions: Human alphaherpesvirus 3, ys, 120 h; in short: as §3
Human alphaherpesvirus 3 [12] = assay: Evaluated for the anti-VZV, the concentration required to reduce VZVTK-YS-R ( thymidine kinase-deficient strain ) plaque formation after 5 days in HEL cell cultures compared to untreated controls.; format: functional, organism-based; conditions: Human alphaherpesvirus 3, ys-r, 120 h; in short: as §3
Human alphaherpesvirus 3 [13] = assay: Evaluated for the anti-VZV activity, the concentration required to reduce VZV OKA plaque formation after 5 days in HEL cell cultures compared to untreated controls.; format: functional, organism-based; conditions: Human alphaherpesvirus 3, oka, 120 h; in short: as §3
Human alphaherpesvirus 3 [14] = assay: Evaluated for the anti-VZV, the concentration required to reduce VZV TK -07 ( thymidine kinase-deficient strain ) plaque formation after 5 days in HEL cell cultures compared to untreated controls.; format: functional, organism-based; conditions: Human alphaherpesvirus 3, tk-07, HEL, 120 h; in short: as §3
Human alphaherpesvirus 3 [15] = assay: as §2; format: functional; conditions: Human alphaherpesvirus 3, t, 120 h
In short: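 HEL fibroblasts, grown in MEM with 10% inactivated FCS, 1% L-glutamine and 0.3% sodium bicarbonate, were treated in 96-well cultures with varying compound concentrations for 5 days without virus. Cells were then trypsinized and counted with a Coulter counter. The value is the concentration giving 50% reduction in cell number.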

Human alphaherpesvirus 3 [16] = assay: as §1; format: functional; conditions: Human alphaherpesvirus 3, t

| SMILES | EC50 (Human alphaherpesvirus 3 [1]) [nM] | EC50 (Human alphaherpesvirus 3 [2]) [nM] | EC50 (Human alphaherpesvirus 3 [3]) [nM] | MCC (Human alphaherpesvirus 3 [4]) [µM] | CC50 (Human alphaherpesvirus 3 [5]) [nM] | EC50 (Human alphaherpesvirus 3 [6]) [nM] | also measured |
| --- | --- | --- | --- | --- | --- | --- | --- |
| CCCCCCCCCCc1cc2cn([C@H]3C[C@H](O)[C@@H](CO)O3)c(=O)nc2o1 | > 50000 | 15 | > 50000 | > 50 | > 50000 | 8 |  |
| O=c1nc2oc(-c3ccc(Cl)cc3)cc2cn1[C@H]1C[C@H](O)[C@@H](CO)O1 | > 50000 | 100 | > 50000 | 200 |  | 100 |  |
| CCCCCCCCCc1cc2cn([C@H]3C[C@H](O)[C@@H](CO)O3)c(=O)nc2o1 | > 200000 | 20 | > 200000 | > 200 | > 200000 | 20 |  |
| CCCCCCCCc1ccc(-c2cc3cn([C@H]4C[C@H](O)[C@@H](CO)O4)c(=O)nc3o2)cc1 | > 20000 | 40 | > 20000 | > 20 | > 200000 | 27 |  |
| CCCCCCCCc1cc2cn([C@H]3C[C@H](O)[C@@H](CO)O3)c(=O)nc2o1 | > 50000 |  | > 50000 | > 50 | > 50000 | 24 | EC50 (Human alphaherpesvirus 3 [7]): 8 nM |
| Cc1ccc(-c2cc3cn([C@H]4C[C@H](O)[C@@H](CO)O4)c(=O)nc3o2)cc1 |  |  |  | > 200 | > 200000 |  | EC50 (Human alphaherpesvirus 3 [8]): 60 nM; EC50 (Human alphaherpesvirus 3 [7]): 60 nM; EC50 (Human alphaherpesvirus 3 [9]): 103000 nM; EC50 (Human alphaherpesvirus 3 [10]): > 200000 nM |
| O=c1nc2oc(-c3ccc(Br)cc3)cc2cn1[C@H]1C[C@H](O)[C@@H](CO)O1 | > 50000 | 500 | > 50000 | 50 |  | 500 |  |
| O=c1nc2oc(-c3ccccc3)cc2cn1[C@H]1C[C@H](O)[C@@H](CO)O1 |  |  |  | > 200 | > 200000 |  | EC50 (Human alphaherpesvirus 3 [11]): 160 nM; EC50 (Human alphaherpesvirus 3 [12]): 162000 nM; EC50 (Human alphaherpesvirus 3 [13]): 280 nM; EC50 (Human alphaherpesvirus 3 [14]): > 200000 nM |
| Nc1nc2c(ncn2COCCO)c(=O)[nH]1 [ACYCLOVIR] |  |  |  | > 200 | > 200000 |  |  |
| O=c1[nH]c(=O)n([C@H]2C[C@H](O)[C@@H](CO)O2)cc1/C=C/Br [BRIVUDINE] | > 150000 | 3 | > 150000 |  |  | 3 | CC50 (Human alphaherpesvirus 3 [15]): > 400000 nM; MCC (Human alphaherpesvirus 3 [16]): > 400 µM |
